These results are taken from ChEMBL document CHEMBL3272012, “5-(Tetradecyloxy)-2-furancarboxylic acid and related hypolipidemic fatty acid-like alkyloxyarylcarboxylic acids” (J Med Chem, 1977).

A word on the inhibition in vivo: it is the change of the read-out against control, counted positive when it falls.

Data set [1] relates to Rattus norvegicus. Nature of the data set: Hypolipidemic activity in Wistar rat assessed as reduction in plasma cholesterol level at 437 umol/kg/day administered through diet for 4 days. The format is functional. The settings on record: 96 h. The method in brief: (§1)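 Young male Wistar rats, 170-190 g initial weight, groups of six, given compound mixed thoroughly into Purina Lab Chow ad libitum for 4 or 10 days as stated. Daily dose calculated from food consumption and body weight. Bled by cardiac puncture at end of treatment; plasma cholesterol measured by automated procedure. Expressed as percent reduction versus simultaneous untreated control group; Student's t test.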

For data set [2], the system named is Rattus norvegicus. Nature of the data set: Hypolipidemic activity in Wistar rat assessed as reduction in plasma triglyceride level at 437 umol/kg/day administered through diet for 4 days. The conditions noted are these: 96 h. The format is functional.
For data set [3], the system named is Rattus norvegicus. Description: Increase in cholesterol level in Wistar rat liver at 437 umol/kg/day administered through diet for 4 days. The conditions noted are these: in vivo, po, 96 h. Type of data set: ADME, organism-based.
Data set [4] concerns Rattus norvegicus. Description: Increase in liver weight in Wistar rat at 437 umol/kg/day administered through diet for 4 days. The conditions noted are these: in vivo, po, 96 h. Type of data set: ADME, organism-based.
The subject of data set [5] is Rattus norvegicus. Nature of the data set: Hypolipidemic activity in Wistar rat assessed as reduction in plasma cholesterol level at 441 umol/kg/day administered through diet for 4 days. Type of data set: functional. The conditions noted are these: 96 h. In a few lines: as §1
For data set [6], the system named is Rattus norvegicus. Description: Hypolipidemic activity in Wistar rat assessed as reduction in plasma triglyceride level at 441 umol/kg/day administered through diet for 4 days. Type of data set: functional. The settings on record: 96 h.
For data set [7], the system named is Rattus norvegicus. Nature of the data set: Increase in cholesterol level in Wistar rat liver at 441 umol/kg/day administered through diet for 4 days. Type of data set: ADME, organism-based. The settings on record: in vivo, po, 96 h.
The test system of data set [8] is Rattus norvegicus. Nature of the data set: Increase in liver weight in Wistar rat at 441 umol/kg/day administered through diet for 4 days. Type of data set: ADME, organism-based. The settings on record: in vivo, po, 96 h.

On to `CCCCCCCCCCCCCCCCOc1ccc(C(=O)O)o1`, for which the inhibition in vivo at 437 µmol/kg in data set [1] worked out at 24%; in data set [2], 25%. For the same compound, the Activity in data set [3] turned out to be 5%; in data set [4], 4%.
For the compound `CCCCCCCCCCCCCCOc1ccc(C(=O)O)s1`, the values for the inhibition in vivo at 441 µmol/kg in data set [5] and in data set [6] were 54% and 83%, respectively. Also, the Activity in data set [7] was 1%; in data set [8], 4%.
